Experimental data from different studies.
Lines come from different studies, so protocols differ.

The chromatographic logP of O=C(NCCCCCn1ccc2ccc(F)cc21)Oc1ccc(C(=O)O)cc1 is reported as 2.8 (HPLC).
With NCC(=O)Nc1ccc(-n2nc(C(F)(F)F)cc2-c2ccc3c(ccc4ccccc43)c2)cc1 the half-life was 22 h (mouse, plasma; oral, 80 mg/kg).
The half-life of Cc1cc(C)nc(Nc2ncc(C(=O)NCCc3c(C)[nH]c4ccccc34)cn2)c1 is reported as 0.267 h (metabolic stability; cynomolgus monkey, hepatocytes; 1 µM).
CCCCCCCC/C=C\CCCCCCCC(=O)OC[C@](C)(O)C[C@@H]1NC(=O)[C@@H]2Cc3c([nH]c4ccccc34)SC[C@H](NC(=O)[C@@H]([C@H](C)O)NC(=O)[C@H](C)NC1=O)C(=O)N1C[C@@H](O)C[C@H]1C(=O)N[C@@H](C)C(=O)N2 gave a logP of 1.7.
With CC[C@H]1CN2CC[C@H]1C[C@@H]2[C@@H](O)c1ccnc2ccc(OC)cc12 the logP was 3.43 (water).
Nc1nc(-c2ccccc2)nc2[nH]nc(Nc3ccc(C(F)(F)F)cc3)c12 gave a concentration of 418 ng/mL (mouse, plasma; oral, 100 mg/kg, 30 min).
With O=C(NCCCCCn1ccc2ccc(F)cc21)Oc1cccc2[nH]ccc12 the chromatographic logP was 3.5 (HPLC).
For CN[C@H](CC(C)C)C(=O)N[C@H]1C(=O)N[C@@H](CC(N)=O)C(=O)N[C@H]2C(=O)NC3C(=O)N[C@H](C(=O)N[C@H](C(=O)NCCC[N+](C)(C)C)c4cc(O)cc(O)c4-c4cc3ccc4O)[C@H](O)c3ccc(c(Cl)c3)Oc3cc2cc(c3OC2OC(CO)C(O)[C@H](O)[C@@H]2O[C@H]2CC(C)(NCc3ccc(-c4ccc(Cl)cc4)cc3)[C@H](O)[C@H](C)O2)Oc2ccc(cc2Cl)[C@H]1O (some centres unmarked), the half-life was 6.2 h (mouse, plasma; intravenous, 50 mg/kg).
For N=c1c2c(-c3ccccc3)c(-c3ccccc3)n(Cc3ccccc3)c2ncn1[C@H]1CC[C@H](O)CC1, the half-life was 98.4 h (female minipig, plasma; oral, 2.5 mg/kg, single dose).
CCN(CC)CCCC[C@H](NC(=O)[C@H](CC(C)C)NC(=O)[C@H](C)NC(=O)[C@H](Cc1ccccc1)NC(=O)c1ccc(C(C)(C)C)cc1)C(=O)N[C@@H](CO)C(=O)OC has a half-life of 0.09 h (male Swiss mouse, blood; intravenous, 3 mg/kg).
C[C@]12CC[C@H](n3ccnc3)CC1=CC[C@@H]1[C@@H]2CC[C@]2(C)C(n3cnc4ccccc43)=CC[C@@H]12.Cl.Cl has a half-life of 17.5 h (male CD-1 mouse, plasma; intravenous, 1 mg/kg).
NC(=O)c1cccc(-c2cccc(OC(=O)NC3CCCCC3)c2)c1 gave a chromatographic logP of 2 (HPLC).
C=C[C@H]1C[N@@]2CC[C@H]1C[C@@H]2[C@@H](O)c1ccnc2ccccc12 has a logP of 2.82 (water).
O=C(NCCCCCn1ccc2ccc(F)cc21)Oc1cccnc1 has a chromatographic logP of 2.6 (HPLC).
With C[C@H]1COCCN1c1nc(NCc2cccnc2C(F)(F)F)c2cccnc2n1 the hepatocyte CLint was 10 µL/min/10⁶ cells (metabolic stability; dog, hepatocytes).
With C[C@]12CC[C@H](O)CC1=CC[C@@H]1[C@@H]2CC[C@]2(C)C(n3cnc4ccccc43)=CC[C@@H]12.Cl the half-life was 1.02 h (mouse, plasma; intravenous, 1 mg/kg).
The chromatographic logP of Cc1ccncc1OC(=O)NCCCCCn1ccc2ccc(F)cc21 is reported as 2.7 (HPLC).
